According to paper PMC6239893 (Nature chemical biology, 2018):

Key:
[1] = test system: ai5γ intron with short exons (SE RNA); assay: Radioanalytic self-splicing assay; type: biochemical, S. cerevisiae; conditions: relative to lead compound; IC50 and Ki assays
Outline: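 Internally ³²P-labelled ai5γ precursor with short exons (2 nM) self-spliced at 30 °C with a range of test compound concentrations. Buffer was 50 mM MOPS pH 7.5, 8 mM MgCl₂, 100 mM KCl. First-order splicing rates were fitted to k_obs = k_max/(1+[I]/K_i) to give K_i. Each determination was repeated 2–4 times; mean ± s.e.m.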

[2] = test system: COX1 aI5γ group II intron; assay: Analysis of splicing in S. cerevisiae by qRT-PCR; type: cell-based; conditions: S. cerevisiae in YPGE, 4 h; 19 64 μg/mL, 18 32 μg/mL, 12 32 μg/mL, 3 64 μg/mL
[3] = test system: ai5γ group II intron (D135 ribozyme); assay: Fluorescent D135 ribozyme cleavage assay; type: biochemical, S. cerevisiae; conditions: compared with the parental molecule 7
[4] = test system: S. cerevisiae wild-type (NP40–36a) and intronless (XPM46) strains; assay: S. cerevisiae growth assays, wild-type vs mtDNA intronless strain; type: cell-based; conditions: YPGE medium, 64 or 128 μg/mL
Outline: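 Wild-type NP40–36a and mtDNA intronless XPM46 strains were grown overnight with shaking to mid-log phase in YPGE at 30 °C. Equal cell numbers were serially diluted 1:5 and plated on YPD or YPGE. Plates held DMSO or test compound at 64 or 128 µg/mL final. Plates grew at 30 °C for 1 day (YPD), 2 days (YPGE with DMSO) or 18 days (YPGE with compound). Done twice.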

Row | In vitro inhibitory activity in SAR (in words) [1] | Structure (SMILES) | Splicing of COX1 aI5γ group II intron in vivo (unspliced precursor, qRT-PCR) [2] | further results
1 | inactivated | O=C1/C(=C/c2ccc(O)c(O)c2)Oc2cc(O)cc(O)c21 [Compound 2] | – | –
2 | – | O=C1/C(=C/c2cc(O)cc(O)c2)Oc2cc(O)cc(O)c21 [Compound 3] | inactive | –
3 | – | O=C(c1cc(O)c(O)c(O)c1)c1cc2ccccc2o1 [Compound 9] | – | Increase in in vitro potency [3]: 2 fold
4 | substantial loss of activity | COc1ccc(CNC(=O)c2cc(O)c(O)c(O)c2)cc1OC [Compound 10] | – | –
5 | substantial loss of activity | CCCCNS(=O)(=O)c1ccc(-c2ccc(-c3nc(-c4cc(O)c(O)c(O)c4)cs3)cc2)cc1 [Compound 11] | – | –
6 | – | Cc1ccncc1-c1ccc2oc(C(=O)c3cc(O)c(O)c(O)c3)cc2c1 [Compound 12] | inhibit splicing | –
7 | – | CC(=O)c1ccc(-c2ccc3oc(C(=O)c4cc(O)c(O)c(O)c4)cc3c2)cc1 [Compound 18] | inhibit splicing | Growth of intronless strain versus wild-type strain in presence of compound [4]: much more resistant
